Results: ChEMBL document CHEMBL1629436, “Synthesis and biological evaluation of new camptothecin derivatives obtained by modification of position 20” (Bioorg Med Chem, 2010)
Calls of active or inactive are those of the source.

Assays:
A2C12 [1] = experiment: Induction apoptosis in mouse A2C12 cells assessed as ROS production at 10 uM/L using DCFH-DA by flow cytometry relative to control; format: functional, cell-based
Outline: (§1)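 Transgenic mouse cells exposed to compound at 10 µmol/L. ROS generation was measured by flow cytometry using the probe DCFH-DA.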

Mus musculus [2] = species: Mus musculus; experiment: Induction apoptosis in mouse betaD10 cells assessed as ROS production at 10 uM/L using DCFH-DA by flow cytometry relative to control; format: functional, cell-based; outline: as §1
Mus musculus [3] = species: Mus musculus; experiment: Cytotoxicity against mouse betaD5 cells after 24 to 96 hrs by MTS assay; format: functional, cell-based
Outline: (§2)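 Mouse transgenic lines plated at 10^3 cells/well and left 24 h to attach. Drugs diluted in medium were added for 24 or 96 h. CellTiter 96 AQueous One (MTS) reagent was then added for 1 h at 37 °C, with absorbance read at 490 nm. Each condition was run in quintuplicate, and cytotoxicity was expressed as percent of controls.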

yA7 [4] = experiment: Cytotoxicity against mouse yA7 cells after 24 to 96 hrs by MTS assay; format: functional, cell-based; outline: as §2
yA7 [5] = experiment: Induction apoptosis in mouse yA7 cells assessed as ROS production at 10 uM/L using DCFH-DA by flow cytometry relative to control; format: functional, cell-based; outline: as §1
Craf/Cmyc [6] = experiment: Induction apoptosis in mouse Craf/Cmyc cells assessed as relative caspase activity at 10 uM/L after 2 hrs by rhodamine 110 fluorescence assay; format: functional
Outline: (§3)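 Cells were pretreated with compound (10 µmol/L) for 2 h. The cell-permeable caspase substrate (Asp)2-rhodamine 110 (10 µmol/L) was then added for 2 h more. Caspase cleavage releases fluorescent rhodamine 110, and the read-out was mean fluorescence.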

Nucleic Acid = experiment: Binding affinity to salmon testes DNA by linear flow dichroism analysis; format: nucleic-acid assay; conditions: Salmonidae
Outline: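 Salmon testes DNA (1.9 × 10^-3 M) in ETN buffer (10 mM Tris, 10 mM NaCl, 1 mM EDTA, pH 7). Linear dichroism spectra were recorded at 25 °C over a range of [drug]/[DNA] ratios on a spectropolarimeter converted for LD.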

Craf/Cmyc [7] = experiment: Cytotoxicity against mouse Craf/Cmyc cells after 24 to 96 hrs by MTS assay; format: functional, cell-based; outline: as §2
yD1 [8] = experiment: Induction apoptosis in mouse yD1 cells assessed as ROS production at 10 uM/L using DCFH-DA by flow cytometry relative to control; format: functional, cell-based; outline: as §1
Mus musculus [9] = species: Mus musculus; experiment: Cytotoxicity against mouse betaD10 cells after 24 to 96 hrs by MTS assay; format: functional, cell-based; outline: as §2
A2C12 [10] = experiment: Cytotoxicity against mouse A2C12 cells after 24 to 96 hrs by MTS assay; format: functional, cell-based; outline: as §2
[11] = target: DNA topoisomerase 2-alpha (Homo sapiens) (UniProt P11388); experiment: Inhibition of human recombinant topoisomerase 2alpha-mediated relaxation of supercoiled pBR322 at up to 100 uM after 60 mins using ethidium bromide staining by agarose gel electrophoresis
Outline: (§4)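 Supercoiled pBR322 (0.25 µg) with 1 U human recombinant topoisomerase IIα and test compound, 60 min at 37 °C in 20 µl reaction buffer. Stopped with SDS/bromophenol blue/glycerol plus 50 µg/mL proteinase K, 30 min at 37 °C. Separated on 1% agarose at room temperature, ethidium bromide stained (1 µg/mL, TAE), UV-visualized.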

yB8 [12] = experiment: Induction apoptosis in mouse yB8 cells assessed as ROS production at 10 uM/L using DCFH-DA by flow cytometry relative to control; format: functional, cell-based; outline: as §1
B3 [13] = experiment: Induction apoptosis in mouse B3 cells assessed as ROS production at 10 uM/L using DCFH-DA by flow cytometry relative to control; format: functional, cell-based; outline: as §1
yA7 [14] = experiment: Induction apoptosis in mouse yA7 cells assessed as relative caspase activity at 10 uM/L after 2 hrs by rhodamine 110 fluorescence assay; format: functional, cell-based; outline: as §3
yA3 [15] = experiment: Induction apoptosis in mouse yA3 cells assessed as relative caspase activity at 10 uM/L after 2 hrs by rhodamine 110 fluorescence assay; format: functional, cell-based; outline: as §3
yB8 [16] = experiment: Induction apoptosis in mouse yB8 cells assessed as relative caspase activity at 10 uM/L after 2 hrs by rhodamine 110 fluorescence assay; format: functional, cell-based; outline: as §3
yD12 [17] = experiment: Induction apoptosis in mouse yD12 cells assessed as relative caspase activity at 10 uM/L after 2 hrs by rhodamine 110 fluorescence assay; format: functional, cell-based; outline: as §3
A2B1 [18] = experiment: Induction apoptosis in mouse A2B1 cells assessed as relative caspase activity at 10 uM/L after 2 hrs by rhodamine 110 fluorescence assay; format: functional, cell-based; outline: as §3
A2C12 [19] = experiment: Induction apoptosis in mouse A2C12 cells assessed as relative caspase activity at 10 uM/L after 2 hrs by rhodamine 110 fluorescence assay; format: functional, cell-based; outline: as §3
yD12 [20] = experiment: Induction apoptosis in mouse yD12 cells assessed as ROS production at 10 uM/L using DCFH-DA by flow cytometry relative to control; format: functional, cell-based; outline: as §1
yA3 [21] = experiment: Induction apoptosis in mouse yA3 cells assessed as ROS production at 10 uM/L using DCFH-DA by flow cytometry relative to control; format: functional, cell-based; outline: as §1
A2B1 [22] = experiment: Induction apoptosis in mouse A2B1 cells assessed as ROS production at 10 uM/L using DCFH-DA by flow cytometry relative to control; format: functional, cell-based; outline: as §1
yB8 [23] = experiment: Cytotoxicity against mouse yB8 cells after 24 to 96 hrs by MTS assay; format: functional, cell-based; outline: as §2
yA3 [24] = experiment: Cytotoxicity against mouse yA3 cells after 24 to 96 hrs by MTS assay; format: functional, cell-based; outline: as §2
HeLa = experiment: Cytotoxicity against human HeLa cells after 72 hrs by trypan blue assay; format: functional, cell-based
Outline: (§5)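 A-431, HeLa and HL-60 cells at 4×10^4 per well, incubated 24 h. HeLa and A-431 then received fresh medium. Graded compound concentrations were added for a further 72 h at 37 °C, 5% CO2. Viability was counted by Trypan blue exclusion. IC50 is the concentration giving 50% reduction in cell number versus control: ≥3 independent experiments, triplicate samples, mean ± SD.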

Craf/Cmyc [25] = experiment: Induction apoptosis in mouse Craf/Cmyc cells assessed as ROS production at 10 uM/L using DCFH-DA by flow cytometry relative to control; format: functional, cell-based; outline: as §1
A2B1 [26] = experiment: Cytotoxicity against mouse A2B1 cells after 24 to 96 hrs by MTS assay; format: functional, cell-based; outline: as §2
A-431 = experiment: Cytotoxicity against human A431 cells after 72 hrs by trypan blue assay; format: functional, cell-based; conditions: A-431, 72 h; outline: as §5
B3 [27] = experiment: Cytotoxicity against mouse B3 cells after 24 to 96 hrs by MTS assay; format: functional, cell-based; outline: as §2
yD1 [28] = experiment: Induction apoptosis in mouse yD1 cells assessed as relative caspase activity at 10 uM/L after 2 hrs by rhodamine 110 fluorescence assay; format: functional, cell-based; outline: as §3
Mus musculus [29] = species: Mus musculus; experiment: Induction apoptosis in mouse betaD5 cells assessed as relative caspase activity at 10 uM/L after 2 hrs by rhodamine 110 fluorescence assay; format: functional, cell-based; outline: as §3
Bos taurus = species: Bos taurus; experiment: Inhibition of calf thymus topoisomerase 1-mediated relaxation of supercoiled pBR322 at 100 uM after 60 mins using ethidium bromide staining by agarose gel electrophoresis
Outline: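 Supercoiled pBR322 (0.25 µg) with 2 U calf thymus topoisomerase I and test compound, 60 min at 37 °C in 20 µl reaction buffer. Stopped with SDS/bromophenol blue/glycerol plus 50 µg/mL proteinase K, 30 min at 37 °C. Run on 1% agarose at room temperature, stained with ethidium bromide 1 µg/mL in TAE, imaged under UV.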

yD12 [30] = experiment: Cytotoxicity against mouse yD12 cells after 24 to 96 hrs by MTS assay; format: functional, cell-based; outline: as §2
Mus musculus [31] = species: Mus musculus; experiment: Induction apoptosis in mouse betaD5 cells assessed as ROS production at 10 uM/L using DCFH-DA by flow cytometry relative to control; format: functional, cell-based; outline: as §1
HL-60 = experiment: Cytotoxicity against human HL60 cells after 72 hrs by trypan blue assay; format: functional, cell-based; conditions: HL-60, 72 h; outline: as §5
B3 [32] = experiment: Induction apoptosis in mouse B3 cells assessed as relative caspase activity at 10 uM/L after 2 hrs by rhodamine 110 fluorescence assay; format: functional, cell-based; outline: as §3
Mus musculus [33] = species: Mus musculus; experiment: Induction apoptosis in mouse betaD10 cells assessed as relative caspase activity at 10 uM/L after 2 hrs by rhodamine 110 fluorescence assay; format: functional, cell-based; outline: as §3
[34] = target: DNA topoisomerase 2-alpha (Homo sapiens) (UniProt P11388); experiment: Inhibition of human recombinant topoisomerase 2alpha-mediated relaxation of supercoiled pBR322 at 50 uM after 60 mins using ethidium bromide staining by agarose gel electrophoresis; outline: as §4
[35] = target: DNA topoisomerase 2-alpha (Homo sapiens) (UniProt P11388); experiment: Inhibition of human recombinant topoisomerase 2alpha-mediated relaxation of supercoiled pBR322 after 60 mins using ethidium bromide staining by agarose gel electrophoresis; outline: as §4

Chain of DNA topoisomerase 2-alpha (Homo sapiens) (P11388 whole entry): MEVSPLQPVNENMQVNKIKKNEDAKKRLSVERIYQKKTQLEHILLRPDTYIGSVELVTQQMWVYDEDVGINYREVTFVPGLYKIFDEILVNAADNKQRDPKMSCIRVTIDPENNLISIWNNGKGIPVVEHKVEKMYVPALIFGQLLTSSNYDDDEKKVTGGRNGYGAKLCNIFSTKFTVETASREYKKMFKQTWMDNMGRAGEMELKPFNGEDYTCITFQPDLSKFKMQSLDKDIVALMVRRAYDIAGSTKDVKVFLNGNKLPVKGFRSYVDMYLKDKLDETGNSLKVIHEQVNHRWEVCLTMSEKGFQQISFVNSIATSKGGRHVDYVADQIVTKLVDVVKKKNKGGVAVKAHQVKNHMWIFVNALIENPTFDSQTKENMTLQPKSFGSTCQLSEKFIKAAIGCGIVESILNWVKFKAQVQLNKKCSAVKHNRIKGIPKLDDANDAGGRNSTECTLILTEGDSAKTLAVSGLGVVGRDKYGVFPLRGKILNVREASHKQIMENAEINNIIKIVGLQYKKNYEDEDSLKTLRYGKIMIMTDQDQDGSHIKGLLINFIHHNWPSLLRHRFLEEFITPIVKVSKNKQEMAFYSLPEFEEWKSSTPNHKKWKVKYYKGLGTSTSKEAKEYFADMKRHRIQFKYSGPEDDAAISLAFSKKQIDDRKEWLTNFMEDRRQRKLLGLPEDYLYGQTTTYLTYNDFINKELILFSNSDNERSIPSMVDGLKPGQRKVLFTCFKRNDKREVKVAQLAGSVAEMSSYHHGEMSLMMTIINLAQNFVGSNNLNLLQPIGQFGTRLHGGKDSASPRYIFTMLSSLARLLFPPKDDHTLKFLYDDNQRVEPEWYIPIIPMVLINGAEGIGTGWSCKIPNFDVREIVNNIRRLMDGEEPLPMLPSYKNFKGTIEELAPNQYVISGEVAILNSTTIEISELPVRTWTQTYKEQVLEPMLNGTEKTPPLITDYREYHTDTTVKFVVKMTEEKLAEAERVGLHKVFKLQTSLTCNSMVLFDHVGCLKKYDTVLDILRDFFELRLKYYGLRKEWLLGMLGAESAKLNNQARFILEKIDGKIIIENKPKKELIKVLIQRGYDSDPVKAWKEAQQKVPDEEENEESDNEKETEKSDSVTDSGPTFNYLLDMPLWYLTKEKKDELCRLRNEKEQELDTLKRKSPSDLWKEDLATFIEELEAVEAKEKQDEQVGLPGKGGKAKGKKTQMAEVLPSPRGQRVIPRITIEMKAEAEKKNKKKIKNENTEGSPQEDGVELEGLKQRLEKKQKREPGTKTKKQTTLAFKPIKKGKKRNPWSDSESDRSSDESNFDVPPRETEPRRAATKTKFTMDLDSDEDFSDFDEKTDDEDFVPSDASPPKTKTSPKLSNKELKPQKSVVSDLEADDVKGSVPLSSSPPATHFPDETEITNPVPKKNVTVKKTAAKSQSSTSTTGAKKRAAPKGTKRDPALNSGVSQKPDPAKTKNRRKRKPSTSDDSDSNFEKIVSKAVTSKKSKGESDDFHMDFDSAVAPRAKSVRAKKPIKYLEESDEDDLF

CC[C@@]1(OC(=O)NCCN2C(=O)CCCCCCCCC2=O)C(=O)OCc2c1cc1n(c2=O)Cc2cc3ccccc3nc2-1
1.88 µM: IC50 (A-431)
inactive: Activity (A2C12 [1]) | Activity (Mus musculus [2]) | Activity (yA7 [5]) | Activity (Craf/Cmyc [6]) | Activity (Nucleic Acid) | Activity (yD1 [8]) | Activity [11] | Activity (yB8 [12]) | Activity (B3 [13]) | Activity (yA7 [14]) | Activity (yA3 [15]) | Activity (yB8 [16]) | Activity (yD12 [17]) | Activity (A2B1 [18]) | Activity (A2C12 [19]) | Activity (yD12 [20]) | Activity (yA3 [21]) | Activity (A2B1 [22]) | Activity (Craf/Cmyc [25]) | Activity (yD1 [28]) | Activity (Mus musculus [29]) | Activity (Bos taurus) | Activity (Mus musculus [31]) | Activity (B3 [32]) | Activity (Mus musculus [33])
active: Activity (Mus musculus [3]) | Activity (yA7 [4]) | Activity (Craf/Cmyc [7]) | Activity (Mus musculus [9]) | Activity (A2C12 [10]) | Activity (yB8 [23]) | Activity (yA3 [24]) | Activity (A2B1 [26]) | Activity (B3 [27]) | Activity (yD12 [30])
8.3 µM: IC50 (HeLa)
12.2 µM: IC50 (HL-60)

CC[C@@]1(OC(=O)NCCN2C(=O)CSSCC2=O)C(=O)OCc2c1cc1n(c2=O)Cc2cc3ccccc3nc2-1
inactive: Activity (Nucleic Acid) | Activity [11]

CC[C@@]1(OC(=O)NCCNC(=O)CCSSCCC(=O)NCCNC(=O)O[C@]2(CC)C(=O)OCc3c2cc2n(c3=O)Cc3cc4ccccc4nc3-2)C(=O)OCc2c1cc1n(c2=O)Cc2cc3ccccc3nc2-1
inactive: Activity (Nucleic Acid) | Activity (Bos taurus)
0.7 µM: IC50 (HeLa)
active: Activity (Mus musculus [3]) | Activity (yA7 [4]) | Activity (Craf/Cmyc [7]) | Activity (Mus musculus [9]) | Activity (A2C12 [10]) | inhibition [34] | Activity (yB8 [23]) | Activity (yA3 [24]) | Activity (A2B1 [26]) | Activity (B3 [27]) | Activity (yD12 [30]) | Activity [35] Dose-dependent effect
0.92 µM: IC50 (HL-60)
0.15 µM: IC50 (A-431)

CC[C@@]1(OC(=O)NCCNC(=O)CSSCC(=O)NCCNC(=O)O[C@]2(CC)C(=O)OCc3c2cc2n(c3=O)Cc3cc4ccccc4nc3-2)C(=O)OCc2c1cc1n(c2=O)Cc2cc3ccccc3nc2-1
inactive: Activity (Nucleic Acid) | Activity [11]
